Laboratory results published in paper PMC11290325 (Chemical Science, 2024).
Values belong to the compound of their own block, whether it stands above or below them. Where a SMILES comes first, the peptide text is derived from it.

Legend:
[1] = biological target: hKeap1 (Homo sapiens, UniProt Q14145); experiment: BLI binding to hKeap1; conditions: Hk2 and Hk3 tested up to 100 μM
[2] = biological target: T1, PTP1B (Homo sapiens, UniProt P18031); experiment: Bio-Layer Interferometry; format: binding
T1 sequence (P18031 1-435): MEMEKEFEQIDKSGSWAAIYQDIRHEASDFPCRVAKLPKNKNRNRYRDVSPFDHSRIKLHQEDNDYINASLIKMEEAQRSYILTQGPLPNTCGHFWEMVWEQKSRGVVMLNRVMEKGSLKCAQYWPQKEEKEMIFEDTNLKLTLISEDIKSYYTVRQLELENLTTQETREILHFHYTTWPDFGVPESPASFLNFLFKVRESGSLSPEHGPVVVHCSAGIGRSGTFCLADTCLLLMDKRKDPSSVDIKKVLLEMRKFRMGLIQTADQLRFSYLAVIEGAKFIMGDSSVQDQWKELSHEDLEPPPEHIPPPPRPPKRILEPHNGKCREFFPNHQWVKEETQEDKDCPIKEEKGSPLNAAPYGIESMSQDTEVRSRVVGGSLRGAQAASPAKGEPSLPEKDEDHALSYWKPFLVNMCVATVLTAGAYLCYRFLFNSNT
Procedure, shortened: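 Bio-layer interferometry […]. Wavelength shift and kinetic parameters were recorded. Kd was obtained by curve fitting. Cyclic peptides were made by OPA treatment of purified SPPS linear precursors.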

[3] = biological target: T1, PTP1B; experiment: in vitro enzyme inhibition of PTP1B; format: biochemical
[4] = biological target: NEK7 (Homo sapiens, UniProt Q8TDX7); experiment: BLI binding to NEK7
Chain of NEK7 (Q8TDX7 whole entry): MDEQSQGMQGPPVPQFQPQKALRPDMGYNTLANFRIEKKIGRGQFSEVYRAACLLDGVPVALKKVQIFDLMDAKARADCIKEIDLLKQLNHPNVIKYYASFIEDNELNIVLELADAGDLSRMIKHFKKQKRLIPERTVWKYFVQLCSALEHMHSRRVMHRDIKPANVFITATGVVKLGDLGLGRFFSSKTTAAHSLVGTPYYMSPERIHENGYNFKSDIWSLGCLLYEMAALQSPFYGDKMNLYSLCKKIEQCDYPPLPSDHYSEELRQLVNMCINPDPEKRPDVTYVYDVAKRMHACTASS

[5] = tested on: M13 phages; experiment: Phage infectivity; design: species or system M13 bacteriophage; conditions: PBS pH 7.4, 20 min, room temperature
Procedure, shortened: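 M13 phages displaying an N-terminal KGGSC pIII peptide with a factor Xa site were grown in E. coli TG1 and PEG-purified. They were then TCEP-reduced, factor Xa-digested and blocked with CBT (0.5 mM). After CBT removal and buffer exchange, they were treated with OPA at 100, 300 or 500 µM in PBS pH 7.4 for 20 min at room temperature. Titers (cfu) were measured after each stage by infecting TG1.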

Chain of hKeap1 (Q14145 whole entry): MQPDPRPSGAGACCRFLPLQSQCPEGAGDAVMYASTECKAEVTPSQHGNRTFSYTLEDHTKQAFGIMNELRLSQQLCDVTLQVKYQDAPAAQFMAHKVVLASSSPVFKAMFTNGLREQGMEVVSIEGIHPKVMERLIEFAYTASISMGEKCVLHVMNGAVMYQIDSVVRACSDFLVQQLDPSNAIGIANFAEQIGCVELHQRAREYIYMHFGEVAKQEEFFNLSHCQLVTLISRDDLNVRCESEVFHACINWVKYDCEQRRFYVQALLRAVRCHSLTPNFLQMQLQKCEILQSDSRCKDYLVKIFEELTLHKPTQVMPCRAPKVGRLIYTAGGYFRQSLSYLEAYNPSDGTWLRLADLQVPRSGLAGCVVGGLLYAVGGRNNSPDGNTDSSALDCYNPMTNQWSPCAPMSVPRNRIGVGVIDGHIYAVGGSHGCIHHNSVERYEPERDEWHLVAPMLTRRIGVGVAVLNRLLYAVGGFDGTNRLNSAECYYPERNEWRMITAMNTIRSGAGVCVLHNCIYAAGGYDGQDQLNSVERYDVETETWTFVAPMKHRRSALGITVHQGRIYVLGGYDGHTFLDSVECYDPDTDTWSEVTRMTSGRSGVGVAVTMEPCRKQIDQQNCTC

binding to hKeap1 (in words) [1]: no interaction
Compound: Ac-KQTATGRGC-NH2 [Hk1_SS]

Compound: Ac-KTFLHWRYC-NH2 [M1_SS]
Kd [2]: 9.2 ± 0.9 µM | reduction in affinity compared to its cyclic counterpart ([2]; BLI, linear precursor vs cyclic M1_OPA): four-fold | IC50 [3]: 54.8 ± 4.21 µM

binding to NEK7 (in words) [4]: low binding capacity
Compound: CC[C@H](C)[C@@H]1NC(=O)[C@H](CC(C)C)NC(=O)[C@@H]2CCCN2C(=O)[C@H](Cc2ccccc2)NC(=O)[C@H](CC(C)C)NC(=O)[C@H](CC(C)C)NC(=O)[C@@H](NC(C)=O)CCCCn2cc3ccccc3c2SC[C@@H](C(N)=O)NC(=O)[C@H](CC(N)=O)NC1=O [N3] (HELM PEPTIDE1{[ac].[O=C([C@H](CCCCn1cc2ccccc2c1[*:3])N[*:1])[*:2]].L.L.F.P.L.I.N.C.[am]}$PEPTIDE1,PEPTIDE1,2:R3-10:R3$$$V2.0)

binding to hKeap1 (in words) [1]: did not exhibit significant affinity
Compound: CC(=O)N[C@H]1CCCCn2cc3ccccc3c2SC[C@@H](C(N)=O)NC(=O)[C@H](CCC(=O)O)NC(=O)CNC(=O)[C@H]([C@@H](C)O)NC(=O)[C@H](CC(=O)O)NC(=O)[C@@H]2CCCN2C(=O)[C@H](CC(=O)O)NC(=O)[C@H](CC(C)C)NC1=O [Hk2] (HELM PEPTIDE1{[ac].[O=C([C@H](CCCCn1cc2ccccc2c1[*:3])N[*:1])[*:2]].L.D.P.D.T.G.E.C.[am]}$PEPTIDE1,PEPTIDE1,2:R3-10:R3$$$V2.0)

binding to hKeap1 (in words) [1]: did not exhibit significant affinity
Compound: CC(=O)N[C@H]1CCCCn2cc3ccccc3c2SC[C@@H](C(N)=O)NC(=O)CNC(=O)[C@H](CCC(=O)O)NC(=O)CNC(=O)[C@H]([C@@H](C)O)NC(=O)[C@H](C)NC(=O)[C@H]([C@@H](C)O)NC(=O)[C@H](CCC(N)=O)NC1=O [Hk3] (HELM PEPTIDE1{[ac].[O=C([C@H](CCCCn1cc2ccccc2c1[*:3])N[*:1])[*:2]].Q.T.A.T.G.E.G.C.[am]}$PEPTIDE1,PEPTIDE1,2:R3-10:R3$$$V2.0)

Compound: O=Cc1ccccc1C=O [OPA, ortho-phthalaldehyde]
impact on M13 phages in cfus ([5]; OPA concentration below 300 μM): no significant impact | reduction in infectivity compared to untreated phage supernatant ([5]; OPA surpassing the 500 μM threshold): over 20 fold

binding to PTP1B (in words) ([2]; BLI): unable to bind
Compound: Ac-KLFLHWARC-NH2 [M2_SS]
